The record followed here is article PMC3947851 (Bioorganic & medicinal chemistry, 2012).

Values after ≈ are worked out from the molar mass of the structure shown. Structures can show the parent of a compound that is named as a salt.

In series [1] the test system is HEK293 cells. Briefly: MTT cytotoxicity assay, HEK293. It is filed as cell-based, human. The following applies: 10 μM, MTT. The gist of the method: (§1)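 MTT tetrazolium assay in 96-well plates. Cells were grown […] at 37 °C in 5% CO2 and passaged in DMEM. Each well was seeded with 1500 cells, and triplicate wells were exposed continuously to varying concentrations of test compound for four days. MTT was read at the end of day 4, and IC50 was determined.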

Series [2] deals with T1, SaFtsZ (Staphylococcus aureus, UniProt P0A031).
T1 sequence (P0A031 1-390): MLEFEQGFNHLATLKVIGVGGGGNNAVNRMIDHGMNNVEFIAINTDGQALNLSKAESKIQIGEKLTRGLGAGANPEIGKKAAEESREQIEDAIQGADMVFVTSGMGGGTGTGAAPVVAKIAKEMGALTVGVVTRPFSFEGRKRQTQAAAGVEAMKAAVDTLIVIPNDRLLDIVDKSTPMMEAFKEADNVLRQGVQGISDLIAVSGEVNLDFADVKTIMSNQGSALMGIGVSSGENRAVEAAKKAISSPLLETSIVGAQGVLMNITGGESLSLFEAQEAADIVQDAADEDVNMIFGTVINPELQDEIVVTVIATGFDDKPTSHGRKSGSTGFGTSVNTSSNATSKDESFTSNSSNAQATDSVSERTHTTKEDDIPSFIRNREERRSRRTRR
Briefly: FtsZ polymerization assay. The format is biochemical. The following applies: for Impact on SaFtsZ polymerization (A340) / Stability of compound-induced SaFtsZ polymers to added GDP: compound 40 μg/mL, 1 mM GTP; for Impact on SaFtsZ polymerization (A340): 10 μM SaFtsZ, 25 °C; for Stability of compound-induced SaFtsZ polymers to added GDP: 1 mM GDP added.

The target in series [3] is microtubule-associated protein (MAP)-rich porcine β-tubulin (Sus scrofa, UniProt P02554). Briefly: Tubulin polymerization assay. The format is biochemical. The following applies: tubulin 2 mg/mL. The gist of the method: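 MAP-rich porcine tubulin (70% tubulin, 30% MAPs) at 2 mg/mL with 1 mM GTP in 80 mM PIPES NaOH (pH 7.0), 2 mM MgCl2, 1 mM EGTA. Test compound 40 μg/mL, paclitaxel 25 μg/mL or nocodazole 10 μg/mL as comparators, or DMSO vehicle. Turbidity (A340) read continuously at 37 °C over 60 min.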

Series [4] addresses T1, SaFtsZ. Briefly: FtsZ GTPase assay. The format is biochemical. Particulars: for Concentration dependence of the impact on SaFtsZ GTPase activity: 10 μM SaFtsZ, Fig. 4.
In series [5] the test system is S. aureus 8325-4 (MSSA). Briefly: MIC assay, CLSI broth microdilution, MSSA. The format is cell-based. The following applies: Staphylococcus aureus, 24 h, read-out: MIC S. aureus 8325-4 (MSSA), lowest concentration at which growth is ≥90% inhibited, CAMH broth, 37 °C.
Series [6] can be described thus: MTT cytotoxicity assay, HEK293. It is filed as cell-based, human. Particulars: human, HEK293 cells. Summed up:
as §1

Series [7] is described as follows: MTT cytotoxicity assay, MDCK. It is filed as cell-based, canine. Particulars: dog, MDCK cells. Summed up: as §1

Sequence of microtubule-associated protein (MAP)-rich porcine β-tubulin (P02554 whole entry): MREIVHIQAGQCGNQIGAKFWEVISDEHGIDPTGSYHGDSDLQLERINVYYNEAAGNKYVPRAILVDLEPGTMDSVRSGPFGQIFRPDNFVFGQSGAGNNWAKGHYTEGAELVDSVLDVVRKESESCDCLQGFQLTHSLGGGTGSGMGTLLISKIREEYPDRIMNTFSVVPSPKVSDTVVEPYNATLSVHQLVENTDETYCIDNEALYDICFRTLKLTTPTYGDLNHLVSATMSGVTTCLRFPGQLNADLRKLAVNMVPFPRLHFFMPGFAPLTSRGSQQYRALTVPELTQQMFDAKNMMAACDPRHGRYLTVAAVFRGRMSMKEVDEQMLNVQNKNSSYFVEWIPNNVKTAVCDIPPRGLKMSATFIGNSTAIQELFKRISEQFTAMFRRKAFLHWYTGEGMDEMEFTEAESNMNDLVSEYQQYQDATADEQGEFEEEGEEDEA
Sequence of microtubule-associated protein (MAP)-rich porcine β-tubulin (P02550 whole entry partner): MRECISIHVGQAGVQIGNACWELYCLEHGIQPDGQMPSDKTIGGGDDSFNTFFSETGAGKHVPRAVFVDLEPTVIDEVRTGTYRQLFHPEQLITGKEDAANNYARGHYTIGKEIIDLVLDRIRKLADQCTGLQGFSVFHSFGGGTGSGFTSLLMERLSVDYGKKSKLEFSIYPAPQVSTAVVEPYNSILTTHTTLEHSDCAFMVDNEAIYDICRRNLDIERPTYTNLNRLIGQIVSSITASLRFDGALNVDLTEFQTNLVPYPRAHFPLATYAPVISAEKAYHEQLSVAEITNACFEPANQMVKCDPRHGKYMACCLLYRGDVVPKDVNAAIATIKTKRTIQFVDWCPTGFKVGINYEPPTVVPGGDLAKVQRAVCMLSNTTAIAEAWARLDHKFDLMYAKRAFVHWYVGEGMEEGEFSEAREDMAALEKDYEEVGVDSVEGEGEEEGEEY

Regarding `COc1cc2cc(-c3cccc(-c4ccccc4)c3)nc(CN=C(N)N)c2cc1OC` [Compound 13a, 2-((3-([1,1′-biphenyl]-3-yl)-6,7-dimethoxyisoquinolin-1-yl)methyl)guanidine trifluo roacetate], the “Human cell toxicity at the highest concentration tested” value (“Human cell toxicity” for short) in series [1] is recorded as “no significant human cell toxicity”.

`COc1cc2cc(-c3cccc(-c4ccc(C(C)(C)C)cc4)c3)[n+](C)c(C)c2cc1OC.[I-]` [Compound 7b, 3-(4′-(t-Butyl)-[1,1′-biphenyl]-3-yl)-6,7-dimethoxy-1,2-dimethylisoquinolin-2-ium iodide]: in series [2], the “Impact on SaFtsZ polymerization (A340)” value was “stimulate SaFtsZ polymerization” and the “Stability of compound-induced SaFtsZ polymers to added GDP” value (“Stability” below) was “stable to the depolymerizing effects of GDP”. In series [3] (compound 40 μg/mL, 37 °C), the “Impact on polymerization of porcine β-tubulin (A340)” value (shortened to “Impact on polymerization”) was “neither 7b nor 19a exert a significant impact”.

Take `CC(=O)O[C@H]1C(=O)[C@@]2(C)[C@H]([C@H](OC(=O)c3ccccc3)[C@]3(O)C[C@H](OC(=O)[C@H](O)[C@@H](NC(=O)c4ccccc4)c4ccccc4)C(C)=C1C3(C)C)[C@]1(OC(C)=O)CO[C@@H]1C[C@@H]2O` [paclitaxel, reference compound]: the “Impact on polymerization” value in series [3] (25 μg/mL, positive control) is “produce their expected impacts on tubulin polymerization dynamics”.

As for `CN[C@H](CC(C)C)C(=O)N[C@H]1C(=O)N[C@@H](CC(N)=O)C(=O)N[C@H]2C(=O)N[C@H]3C(=O)N[C@H](C(=O)N[C@H](C(=O)O)c4cc(O)cc(O)c4-c4cc3ccc4O)[C@H](O)c3ccc(c(Cl)c3)Oc3cc2cc(c3O[C@@H]2O[C@H](CO)[C@@H](O)[C@H](O)[C@H]2O[C@H]2C[C@](C)(N)[C@H](O)[C@H](C)O2)Oc2ccc(cc2Cl)[C@H]1O` [Vancomycin, reference compound], in series [2], the “Impact on SaFtsZ polymerization (A340)” value is on record as “no impact on the polymerization of SaFtsZ”. The “Percent GTPase activity” value in series [4] (40 μg/mL, percentage of activity with vehicle (DMSO) alone, mean of two ± SD) was “no significant impact”.

Take `COc1cc2cc(-c3cccc(-c4ccccc4)c3)nc(CCN=C(N)N)c2cc1OC` [Compound 15a, 2-(2-(3-([1,1′-Biphenyl]-3-yl)-6,7-dimethoxyisoquinolin-1-yl)ethyl)guanidine]: the “Impact on SaFtsZ polymerization (A340)” value in series [2] is “stimulate SaFtsZ polymerization”. The “Concentration dependence of the impact on SaFtsZ GTPase activity” value in series [4] is “stimulate GTPase activity at lower concentrations, followed by inhibition at higher concentrations”. In addition, the “Human cell toxicity” value in series [1] is “no significant human cell toxicity”.

As for `COc1cc2cc(-c3cccc(-c4ccc(C(C)(C)C)cc4)c3)nc(C)c2cc1OC` [Compound 7a, 3-(4′-(t-Butyl)-[1,1′-biphenyl]-3-yl)-6,7-dimethoxy-1-methylisoquinoline], the “Impact on SaFtsZ polymerization (A340)” value in series [2] was “did not significantly impact SaFtsZ polymerization”.

On to `COc1cc2cc(-c3cccc(C(C)(C)C)c3)nc(CCN=C(N)N)c2cc1OC` [Compound 20a, 2-(2-(3-(3-(t-Butyl)phenyl)-6,7-dimethoxyisoquinolin-1-yl)ethyl)guanidine], for which the MIC in series [5] was 2 to 4 mg/L (≈ 4.92 to 9.84 µM). In series [2] (20, 30 and 40 μg/mL), the “Concentration dependence of the enhancement of SaFtsZ polymerization” value is “enhances SaFtsZ polymerization increases with increasing compound concentration”. In series [2], the “Impact on SaFtsZ polymerization (A340)” value is reported as “stimulate SaFtsZ polymerization” and the “Stability” value was “stable to the depolymerizing effects of GDP”.

`COc1cc2cc(-c3cccc(C(C)(C)C)c3)nc(C)c2cc1OC` [Compound 4a, 3-(3-(t-Butyl)phenyl)-6,7-dimethoxy-1-methylisoquino line]: the “Impact on SaFtsZ polymerization (A340)” value in series [2] is recorded as “did not significantly impact SaFtsZ polymerization”.

Regarding `COc1cc2cc(-c3cccc(C(C)(C)C)c3)nc(CN)c2cc1OC` [Compound 16a, (3-(3-(t-Butyl)phenyl)-6,7-dimethoxyisoquinolin-1-yl)methanamine], the “Human cell toxicity” value in series [1] is listed as “no significant human cell toxicity”.

As for `COc1cc2cc(-c3cccc(-c4ccc(C(C)(C)C)cc4)c3)nc(CN=C(N)N)c2cc1OC` [Compound 21a, 2-((3-(4′-(t-Butyl)-[1,1′-biphenyl]-3-yl)-6,7-dimethoxyisoquinolin-1-yl)methyl)guanidine trifluoroacetate], the MIC in series [5] lay in the range of 2 to 4 mg/L.

As for `COc1cc2cc(-c3cccc(C(C)(C)C)c3)nc(C/N=C(/C)N)c2cc1OC` [Compound 18a, N′-((3-(3-(t-butyl)phenyl)-6,7-dimethoxyisoquinolin-1-yl)methyl)acetimidamide], the “Impact on SaFtsZ polymerization (A340)” value in series [2] was “stimulate SaFtsZ polymerization”. In addition, the “Concentration dependence of the impact on SaFtsZ GTPase activity” value in series [4] is “stimulate GTPase activity at lower concentrations, followed by inhibition at higher concentrations”.

As for `COc1cc2cc(-c3cccc(-c4ccc(-c5ccccc5)cc4)c3)[n+](C)c(C)c2cc1OC.[I-]` [Compound 5b, 3-([1,1′:4′,1″-Terphenyl]-3-yl)-6,7-dimethoxy-1,2-dimethy lisoquinolin-2-ium iodide], the “Impact on SaFtsZ polymerization (A340)” value in series [2] was “stimulate SaFtsZ polymerization”.

Take `COc1cc2cc(-c3cccc(C(C)(C)C)c3)nc(CCN)c2cc1OC` [Compound 17a, 2-(3-(3-(t-Butyl)phenyl)-6,7-dimethoxyisoquinolin-1-yl)ethanamine]: the “Impact on SaFtsZ polymerization (A340)” value in series [2] is “stimulate SaFtsZ polymerization”. Also, the “Stability” value in series [2] was “stable to the depolymerizing effects of GDP”. Besides, the half-maximal inhibitory concentration (IC50) at 4 days in series [6] and in series [7] was 2.2 to 3.5 µM each time.

In the case of `NC(=O)c1c(F)ccc(OCc2nc3cc(Cl)cnc3s2)c1F` [PC190723, reference compound], the “Impact on SaFtsZ polymerization (A340)” value in series [2] is “stimulate SaFtsZ polymerization”.

For `COC(=O)Nc1nc2cc(C(=O)c3cccs3)ccc2[nH]1` [nocodazole, reference compound], the “Impact on polymerization” value in series [3] (10 μg/mL, positive control) is “produce their expected impacts on tubulin polymerization dynamics”.

For the molecule `COc1cc2cc(-c3cccc(C(C)(C)C)c3)nc(CN=C(N)N)c2cc1OC` [Compound 19a, 2-((3-(3-(t-Butyl)phenyl)-6,7-dimethoxyisoquinolin-1-yl)methyl)guanidine], the “Impact on SaFtsZ polymerization (A340)” value in series [2] is “stimulate SaFtsZ polymerization”. Besides, the “Impact on polymerization” value in series [3] (compound 40 μg/mL, 37 °C) is on record as “neither 7b nor 19a exert a significant impact”.

Consider `COc1cc2cc(-c3cccc(-c4ccccc4)c3)nc(N=C(N)N)c2cc1OC` [Compound 10a, 2-(3-([1,1′-biphenyl]-3-yl)-6,7-dimethoxyisoquinolin-1-yl)guanidine], for which the half-inhibitory concentration (IC50) at 4 days in series [6] and in series [7] was 2.2 to 3.5 µM in each case.

Regarding `COc1ccc2cc3[n+](cc2c1OC)CCc1cc2c(cc1-3)OCO2` [Berberine, berberine, reference compound], in series [2], the “Impact on SaFtsZ polymerization (A340)” value is reported as “did not significantly impact SaFtsZ polymerization”.
